We go through one compound from ChEMBL document CHEMBL4052826, “Design and Synthesis of Novel Reactive Oxygen Species Inducers for the Treatment of Pancreatic Ductal Adenocarcinoma” (J Med Chem, 2018).

The test system of data set [1] is Mus musculus. In words: Induction of unfolded protein response in tumor of NOD/SCID mouse xenografted with MIAPaCa2 cells assessed as upregulation of GRP78 expression at 5 mg/kg, ip administered 5 times a week until day 44 by Western blot method. The format is functional, organism-based. An outline of the steps:
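Dosed ip in 5% DMSO/60% propylene glycol/35% saline, five days on/two off, until day 44, versus vehicle. Tumor lysates immunoblotted with primary antibodies, Dylight 800 secondary, fluorescent scan.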
In general terms: A western blot detects proteins with antibodies after separation by electrophoresis.

Data set [2] relates to Mus musculus. In words: Toxicity in NOD/SCID mouse xenografted with human MIAPaCa2 cells assessed as microscopic changes in lung at 5 mg/kg, ip administered 5 times a week until day 44 by hematoxylin and eosin staining-based inverted microscopic method. It counts as organism-based. To be noted: in vivo. A digest of the protocol: (§1)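 Necropsy after the 44-day ip course in MIA PaCa-2 xenograft-bearing NOD/SCID mice: heart, kidney, liver, lung, spleen and pancreas fixed in 10% neutral buffered formalin, paraffin-embedded, sectioned and stained with hematoxylin and eosin. Sections examined by inverted microscope at 20X, compared with vehicle-treated animals.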

Data set [3] relates to Mus musculus. In words: Toxicity in NOD/SCID mouse xenografted with human MIAPaCa2 cells assessed as microscopic changes in heart at 5 mg/kg, ip administered 5 times a week until day 44 by hematoxylin and eosin staining-based inverted microscopic method. The settings on record: in vivo. It counts as organism-based. A digest of the protocol: as §1
For data set [4], the system named is MIA PaCa-2. In words: Induction of apoptosis signaling in human MIAPaCa2 cells at 5 times IC50 after 4 hrs by IPA analysis. The format is functional, cell-based.
The test system of data set [5] is Mus musculus. Description: Toxicity in NOD/SCID mouse xenografted with human MIAPaCa2 cells assessed as microscopic changes in liver at 5 mg/kg, ip administered 5 times a week until day 44 by hematoxylin and eosin staining-based inverted microscopic method. It counts as organism-based. The settings on record: in vivo. A digest of the protocol:
as §1
Background: Xenograft models place foreign cells or tissue in a host animal.

The subject of data set [6] is MIA PaCa-2. In words: Induction of reactive oxygen species generation in human MIAPaCa2 cells assessed as upregulation of HMOX1 gene expression after 4 hrs by Bru-seq analysis. It counts as functional, cell-based.
A further data set deals with PANC-1. In words: Induction of unfolded protein response in human PANC1 cells assessed as upregulation of GRP78 expression at 2 uM by Western blot analysis. The settings on record: TDE = time-dependent effect. The format is functional, cell-based. A digest of the protocol:
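Cells (4×10^5) seeded in 60 mm dishes, cultured in RPMI1640 with 10% FBS, 5% CO2, 37°C, then compound-treated. Lysed 30 min at 4°C, BCA-quantified, 40 μg protein resolved by SDS-PAGE, transferred to PVDF, probed overnight at 4°C with primary antibodies (1:1000; GAPDH or actin loading control), then Dylight 800 secondary; fluorescence scanned. Bands normalized to loading control; mean ± SD, three independent experiments.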

The test system of data set [7] is MIA PaCa-2. In words: Induction of reactive oxygen species generation in human MIAPaCa2 cells at 1.1 to 10 uM after 24 hrs in presence of NAC by H2DCFDA reactivity assay. It counts as functional, cell-based. An outline of the steps:
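H2DCFDA assay. Trypsinized MIA PaCa-2 cells in suspension were loaded with 20 μM H2DCFDA for 30 min at 37°C, washed and plated at 20,000/well. After 30 min they were treated with compound at 10, 3.3 or 1.1 μM. Fluorescence was read at 493/523 nm over time. DMSO basal and unstained controls were included. NAC pretreatment, where used, was 5 mM for 30 min. Duplicates, three independent experiments.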

Data set [8] concerns MIA PaCa-2. In words: Antitumor activity against human MIAPaCa2 cells xenografted in NOD/SCID mouse assessed as tumor volume at 5 mg/kg, ip administered 5 times a week until day 44 (reference value: 1291 +/- 168 mm'3). It counts as functional.
The subject of data set [9] is BXPC-3. In words: Induction of unfolded protein response in human BxPC3 cells assessed as upregulation of GRP78 expression at 2 uM by Western blot analysis. It counts as functional, cell-based. To be noted: TDE = time-dependent effect. A digest of the protocol: (§2)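 Immunoblotting. Cells (4×10^5) in 60 mm dishes were treated, lysed 30 min at 4°C and quantified by BCA. 40 μg protein was run on SDS-PAGE and transferred to PVDF. Primary antibodies (1:1000) incubated overnight at 4°C, then Dylight 800 secondary, with fluorescent scanning. Bands were normalized to GAPDH or actin loading controls. Mean ± SD, three independent experiments, Student's t-test.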

Data set [10] deals with MIA PaCa-2. In words: Induction of unfolded protein response in human MIAPaCa2 cells assessed as upregulation of GRP78 expression at 2 uM by Western blot analysis. It counts as functional, cell-based. To be noted: TDE = time-dependent effect. An outline of the steps: as §2
Data set [11] concerns MIA PaCa-2. Description: Cytotoxicity against human MIAPaCa2 cells assessed as decrease in cell proliferation after 72 hrs by MTT assay. It counts as functional, cell-based. A digest of the protocol:
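MTT assay. Cells (3000–8000/well) attached overnight in RPMI1640 with 10% FBS; the GR line was kept with 200 nM gemcitabine. Serial dilutions (30 nM–10 μM for most lines) were applied for 72 h. MTT was added at a final 300 μg/mL for 3 h at 37°C, formazan was dissolved in DMSO and A570 read. Inhibition = (1 − OD treated/OD control) × 100. IC50 given as mean ± SD, three independent experiments.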
On the technique in general: Tetrazolium dyes change colour on reduction, which living cells bring about.

Data set [12] relates to MIA PaCa-2. In words: Downregulation of Sp1 gene expression in human MIAPaCa2 cells at IC50 to 5 times IC50 after 4 hrs by Bru-seq analysis. It counts as functional, cell-based.
Data set [13] deals with BXPC-3. Description: Induction of reactive oxygen species generation in human BxPC3 cells assessed as upregulation of HO-1 expression at 2 uM after 4 to 24 hrs by Western blot analysis. The format is functional, cell-based. A digest of the protocol: as §2

In general, IC50 refers to the concentration that gives 50% inhibition.

Activity calls are given as the source filed them. No cut-off for these calls is given here.

As to `O=C1C(Nc2ccc(-c3ccccc3)cc2)=CC(=O)c2ncncc21`, the result in the data set on Mus musculus [1], with MIA PaCa-2 [4] and in the data set with BXPC-3 [13] was Active. Further, the Activity result in the data set on Mus musculus [2] was “Non-Toxic”; in the data set on Mus musculus [3], “Non-Toxic”; in the data set on Mus musculus [5], “Non-Toxic”; in the data set with MIA PaCa-2 [6] it was “Dose-dependent effect”; with PANC-1 it was “Tde”; in the data set on MIA PaCa-2 [8], 308 mm3. Further, the Activity result in the data set with BXPC-3 [9] is “Tde”; in the data set on MIA PaCa-2 [10], “Tde”; in the data set on MIA PaCa-2 [11] it was “Dose-dependent effect”. Further, the outcome in the data set on MIA PaCa-2 [7] and in the data set on MIA PaCa-2 [12] was inactive. Further, in the data set with MIA PaCa-2 [11] (MIA PaCa-2, 72 h), the 50% inhibitory concentration (IC50) is 900 nM.
